Measurements reported in ChEMBL document CHEMBL1914438, “Synthesis and biological activity of novel N-cycloalkyl-(cycloalkylaryl)-2-[(3-R-2-oxo-2H-[1,2,4]triazino[2,3-c]quinazoline-6-yl)thio]acetamides” (2011).

Key:
Type in all cases: functional
[1] = system: Photobacterium leiognathi; assay: Antibacterial activity against Photobacterium leiognathi Sh1 assessed as inhibition of bacterial luminescence at 0.1 mg/mL after 10 mins by bioluminometry-based acute action test; design: scale not given: the % may be the effect or the level left
Summary of the method: (§1)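 Marine P. leiognathi Sh1 (Azov Sea shrimp isolate) diluted in chloride solution to 10^5 cells/mL; compounds suspended in DMSO mixed with 1 mL bacterial suspension. Acute test: 10 min at 25 °C, then bioluminescence measured by bioluminometer as % of compound-free control. Tetracycline reference.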

[2] = system: Photobacterium leiognathi; assay: Antibacterial activity against Photobacterium leiognathi Sh1 assessed as inhibition of bacterial luminescence at 0.1 mg/mL after 10 mins by bioluminometry-based chronic action test; design: scale not given: the % may be the effect or the level left
Summary of the method: (§2)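 Chronic (growth plus luminescence) test with P. leiognathi Sh1 at 10^5 cells/mL in chloride solution, compounds added in DMSO. After 10 min at 25 °C, growth medium added at 1:50 and the mix incubated 16–18 h at 30 °C. Luminescence then measured by bioluminometer as % of untreated control. Tetracycline reference.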

[3] = system: Photobacterium leiognathi; assay: Antibacterial activity against Photobacterium leiognathi Sh1 assessed as inhibition of bacterial luminescence at 0.25 mg/mL after 10 mins by bioluminometry-based chronic action test; design: scale not given: the % may be the effect or the level left; summary of the method: as §2
Escherichia coli [4] = assay: Antibacterial activity against Escherichia coli assessed as zone of inhibition at 0.5 mg/mL after 24 hrs by stiff-plate agar-diffusion method; details: read-out: DIZ
Escherichia coli [5] = assay: Antibacterial activity against Escherichia coli assessed as zone of inhibition at 0.1 mg/mL after 24 hrs by stiff-plate agar-diffusion method; details: read-out: DIZ
Staphylococcus aureus [6] = assay: Antibacterial activity against Staphylococcus aureus assessed as zone of inhibition at 0.5 mg/mL after 24 hrs by stiff-plate agar-diffusion method; details: read-out: DIZ
Staphylococcus aureus [7] = assay: Antibacterial activity against Staphylococcus aureus assessed as zone of inhibition at 0.1 mg/mL after 24 hrs by stiff-plate agar-diffusion method; details: read-out: DIZ
Mycobacterium [8] = assay: Antibacterial activity against Mycobacterium luteum assessed as zone of inhibition at 0.5 mg/mL after 24 hrs by stiff-plate agar-diffusion method; details: read-out: DIZ
Mycobacterium [9] = assay: Antibacterial activity against Mycobacterium luteum assessed as zone of inhibition at 0.1 mg/mL after 24 hrs by stiff-plate agar-diffusion method; details: read-out: DIZ
Yamadazyma tenuis [10] = assay: Antifungal activity against Candida tenuis assessed as zone of inhibition at 0.5 mg/mL after 48 to 72 hrs by stiff-plate agar-diffusion method; details: read-out: DIZ
Yamadazyma tenuis [11] = assay: Antifungal activity against Candida tenuis assessed as zone of inhibition at 0.1 mg/mL after 48 to 72 hrs by stiff-plate agar-diffusion method; details: read-out: DIZ
Aspergillus niger [12] = assay: Antifungal activity against Aspergillus niger assessed as zone of inhibition at 0.1 mg/mL after 48 to 72 hrs by stiff-plate agar-diffusion method; details: read-out: DIZ
Aspergillus niger [13] = assay: Antifungal activity against Aspergillus niger assessed as zone of inhibition of late spore formation at 0.5 mg/mL after 48 to 72 hrs by stiff-plate agar-diffusion method; details: read-out: DIZ
[14] = system: Photobacterium leiognathi; assay: Antibacterial activity against Photobacterium leiognathi Sh1 assessed as inhibition of bacterial luminescence at 0.025 mg/mL after 10 mins by bioluminometry-based chronic action test; design: scale not given: the % may be the effect or the level left; summary of the method: as §2
[15] = system: Photobacterium leiognathi; assay: Antibacterial activity against Photobacterium leiognathi Sh1 assessed as inhibition of bacterial luminescence at 0.25 mg/mL after 10 mins by bioluminometry-based acute action test; design: scale not given: the % may be the effect or the level left; summary of the method: as §1
[16] = system: Photobacterium leiognathi; assay: Antibacterial activity against Photobacterium leiognathi Sh1 assessed as inhibition of bacterial luminescence at 0.025 mg/mL after 10 mins by bioluminometry-based acute action test; design: scale not given: the % may be the effect or the level left; summary of the method: as §1
Aspergillus niger [17] = assay: Antifungal activity against Aspergillus niger assessed as zone of inhibition at 0.5 mg/mL after 48 to 72 hrs by stiff-plate agar-diffusion method; details: read-out: DIZ

| Compound | Activity [1] [%] | Activity [2] [%] | Activity [3] [%] | zone of inhibition at 500 µg/mL (Escherichia coli [4]) [mm] | zone of inhibition at 100 µg/mL (Escherichia coli [5]) [mm] | zone of inhibition at 500 µg/mL (Staphylococcus aureus [6]) [mm] | zone of inhibition at 100 µg/mL (Staphylococcus aureus [7]) [mm] | zone of inhibition at 500 µg/mL (Mycobacterium [8]) [mm] | zone of inhibition at 100 µg/mL (Mycobacterium [9]) [mm] | zone of inhibition at 500 µg/mL (Yamadazyma tenuis [10]) [mm] | zone of inhibition at 100 µg/mL (Yamadazyma tenuis [11]) [mm] | zone of inhibition at 100 µg/mL (Aspergillus niger [12]) [mm] | zone of inhibition at 500 µg/mL (Aspergillus niger [13]) [mm] | Activity [14] [%] | Activity [15] [%] | Activity [16] [%] | zone of inhibition at 500 µg/mL (Aspergillus niger [17]) [mm] |
| --- | --- | --- | --- | --- | --- | --- | --- | --- | --- | --- | --- | --- | --- | --- | --- | --- | --- |
| Cc1nn2c(SCC(=O)Nc3ccc(C45CC6CC(CC(C6)C4)C5)cc3)nc3ccccc3c2nc1=O | 65.71 | 94.57 | 50 | 0 | 0 | 0 | 0 | 0 | 0 | 0 | 0 | 0 | 21 | 86.96 | 32.86 | 90 | – |
| COc1ccc(-c2nn3c(SCC(=O)Nc4ccc(C56CC7CC(CC(C7)C5)C6)cc4)nc4ccccc4c3nc2=O)cc1 | 59.57 | 34.62 | 76.92 | 0 | 0 | 0 | 7 | 0 | 0 | 0 | 0 | 0 | – | 48.72 | 59.57 | 76.6 | 0 |
